Measurements taken from ChEMBL document CHEMBL1140400, “Synthesis and anthelmintic properties of arylquinolines with activity against drug-resistant nematodes” (2005).

How the values were obtained:
Format in all cases: functional
[1] = test system: Haemonchus contortus; assay: Lethal dose against Haemonchus contortus using NemaTox assay
Summary of the method: (§1)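 Larval development assay in agar matrix: 80–100 nematode eggs per well with compound at twofold serial dilutions from 100 μg/mL downward; wells supplemented with nutrient medium, incubated at 26 °C until control larvae reached the L3 stage. Day 5 qualitative larval assessment; LD99 taken as lowest concentration inhibiting development in 99% of larvae present.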

[2] = test system: Haemonchus contortus; assay: Lethal dose against Haemonchus contortus CAVR (ivermectin resistant) using NemaTox assay; summary of the method: as §1
[3] = test system: Haemonchus contortus; assay: Lethal dose against Haemonchus contortus VSRG (benzimidazole resistant) using NemaTox assay; summary of the method: as §1
[4] = test system: Haemonchus contortus; assay: Lethal dose against Haemonchus contortus Lawes ( levamisole and benzimidazole resistant) using NemaTox assay; summary of the method: as §1
[5] = test system: Teladorsagia circumcincta; assay: Lethal dose against Ostertagia circumcincta using NemaTox assay; summary of the method: as §1
[6] = test system: Trichostrongylus colubriformis; assay: Lethal dose against Trichostrongylus colubriformis using NemaTox assay; summary of the method: as §1
[7] = test system: Haemonchus contortus; assay: Lethal dose against Haemonchus contortus (susceptible) using NemaTox assay; summary of the method: as §1

Row | Compound | LD99 [1] [µg/mL] | LD99 [2] [µg/mL] | LD99 [3] [µg/mL] | LD99 [4] [µg/mL] | LD99 [5] [µg/mL] | LD99 [6] [µg/mL] | LD99 [7] [µg/mL]
1 | COc1cc(Cl)nc2ccccc12 | 25 | – | – | – | – | – | –
2 | COc1cc(OC)c2cc(Cl)ccc2n1 | 12.5 | 6.3 | 13 | 8.8 | 13 | 25 | 13
3 | COc1nc2ccccc2c(OC)c1-c1ccccc1 | 25 | – | – | – | – | – | –
4 | COc1cc(OC)c2c(C)cc(C)cc2n1 | 25 | – | – | – | – | – | –
5 | COc1cc(OC)c2cccc(-c3ccccc3)c2n1 | 12.5 | 3.1 | 4.4 | 6.3 | 6.3 | 50 | 6.3
6 | COc1ccc(-c2cccc3c(OC)cc(OC)nc23)cc1 | 12.5 | 3.1 | 6.3 | 3.1 | 3.1 | 6.3 | 6.3
7 | COc1ccc(-c2ccc3nc(OC)cc(OC)c3c2)cc1 | 3.1 | 1.6 | 2.2 | 1.6 | 3.1 | 3.1 | 3.1
8 | COc1cc(OC)c2cc(-c3ccccc3)ccc2n1 | 3.1 | 3.1 | 3.1 | 3.1 | 3.1 | 6.3 | 3.1
9 | c1ccc([C@H]2CN3CCSC3=N2)cc1 [LEVAMISOLE] | – | 0.78 | 1.6 | >100 | – | – | 1.6
10 | c1ccc2[nH]c(-c3cscn3)nc2c1 [THIABENDAZOLE] | – | 0.16 | 5 | 5 | – | – | 0.16
